Test results from ChEMBL document CHEMBL2016470, “Quinolinyl- and phenantridinyl-acetamides as bradykinin B1 receptor antagonists” (Bioorg Med Chem Lett, 2012).
The source made the active and inactive calls. No cut-off for these calls is given here.

Key:
B1 bradykinin receptor [1] = molecular target: T1, B1 bradykinin receptor (Homo sapiens, UniProt P46663); experiment: Binding affinity to human bradykinin B1 receptor
T1 sequence (P46663 whole entry): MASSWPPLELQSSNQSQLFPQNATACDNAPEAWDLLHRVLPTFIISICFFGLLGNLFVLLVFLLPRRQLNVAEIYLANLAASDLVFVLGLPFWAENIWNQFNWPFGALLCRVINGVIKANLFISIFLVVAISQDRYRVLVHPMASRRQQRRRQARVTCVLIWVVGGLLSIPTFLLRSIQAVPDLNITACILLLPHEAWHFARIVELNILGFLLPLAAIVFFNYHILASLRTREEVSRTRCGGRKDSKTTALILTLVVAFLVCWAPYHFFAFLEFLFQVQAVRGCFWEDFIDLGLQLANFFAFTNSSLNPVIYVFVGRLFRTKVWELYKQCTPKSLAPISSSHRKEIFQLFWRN

Liver microsomes [2] = experiment: Intrinsic clearance in human liver microsomes assessed per gram of liver at 2.5 uM after 20 mins; type: ADME, Microsome
B1 bradykinin receptor [3] = molecular target: T2, B1 bradykinin receptor (Rattus norvegicus, UniProt P97583); experiment: Antagonist activity at rat bradykinin B1 receptor; type: functional
T2 sequence (P97583 whole entry): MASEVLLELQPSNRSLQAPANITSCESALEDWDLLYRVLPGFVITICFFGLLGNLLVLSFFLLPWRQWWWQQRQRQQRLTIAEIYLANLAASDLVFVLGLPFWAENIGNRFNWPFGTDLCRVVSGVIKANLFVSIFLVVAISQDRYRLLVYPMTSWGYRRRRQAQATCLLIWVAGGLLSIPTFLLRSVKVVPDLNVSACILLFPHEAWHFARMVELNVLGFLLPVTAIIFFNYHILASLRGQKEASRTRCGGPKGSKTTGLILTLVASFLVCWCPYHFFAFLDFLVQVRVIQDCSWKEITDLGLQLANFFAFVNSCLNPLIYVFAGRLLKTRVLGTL

Liver microsomes [4] = experiment: Intrinsic clearance in rat liver microsomes assessed per gram of liver at 2.5 uM after 20 mins; type: ADME, Microsome
Rattus norvegicus [5] = experiment: Antihyperalgesic activity in Sprague-Dawley rat assessed as decrease in CFA-induced joint pain at 1 to 3 mg/kg, po administered 3 days post CFA challenge; type: functional, organism-based
How it was run: (§1)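 Knee monoarthritis induced by intra-articular CFA (0.1 ml); joint pain read as hind-limb weight-bearing deficit on an incapacitance tester (difference between un-injected and injected limbs as % of total hind-limb weight). Rats with post-CFA baseline 20–60% enrolled and randomized to equalize baselines; oral dosing on Day 3 post-CFA in 5% Tween 80 in saline; readings pre-dose and 0.5, 1, 2, 3, 4 h post-dose; change from baseline at maximum effect.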

Rattus norvegicus [6] = experiment: Antiinflammatory activity in Wistar rat pain model assessed as inhibition of DABK-induced paw oedema at 1 mg/kg, po administered 30 mins before DABK challenge measured by plethysometric analysis; type: functional
How it was run: (§2)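 Male Wistar rats, 120–150 g, LPS-pretreated; oral dosing in 5% (v/v) Tween 80 in saline before DABK injection. Paw volume by plethysmometer at 0, 10, 20, 30 min post-DABK; maximum edema volume taken. Percent inhibition from treated group means versus simultaneous vehicle means; ANOVA with Dunnett's test versus vehicle.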

Rattus norvegicus [7] = experiment: Antiinflammatory activity in Wistar rat pain model assessed as inhibition of DABK-induced paw oedema at 10 mg/kg, po administered 30 mins before DABK challenge measured by plethysometric analysis; type: functional; how it was run: as §2
Rattus norvegicus [8] = experiment: Antiinflammatory activity in Wistar rat pain model assessed as inhibition of DABK-induced paw oedema at 3 mg/kg, po administered 30 mins before DABK challenge measured by plethysometric analysis; type: functional; how it was run: as §2
[9] = molecular target: T3, B2 bradykinin receptor (Homo sapiens) (UniProt P30411); experiment: Antagonist activity at human bradykinin B2 receptor at 1 uM; type: functional; design: scale not given: the % may be the effect or the level left
T3 sequence (whole entry): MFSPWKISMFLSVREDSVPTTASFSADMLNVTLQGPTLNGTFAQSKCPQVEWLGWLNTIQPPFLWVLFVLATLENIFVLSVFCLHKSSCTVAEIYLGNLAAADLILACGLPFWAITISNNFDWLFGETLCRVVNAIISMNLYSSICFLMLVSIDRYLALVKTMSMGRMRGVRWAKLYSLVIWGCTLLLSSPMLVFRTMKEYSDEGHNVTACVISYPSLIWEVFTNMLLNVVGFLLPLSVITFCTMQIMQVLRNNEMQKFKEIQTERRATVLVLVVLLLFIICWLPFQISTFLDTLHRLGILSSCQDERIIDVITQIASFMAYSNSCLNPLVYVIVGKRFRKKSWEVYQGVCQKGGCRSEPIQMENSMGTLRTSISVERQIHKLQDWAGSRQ

Rattus norvegicus [10] = experiment: Antiinflammatory activity in po dosed Wistar rat pain model assessed as inhibition of DABK-induced paw oedema administered 120 mins before DABK challenge measured by plethysometric analysis; type: functional, organism-based; how it was run: as §2
Rattus norvegicus [11] = experiment: Antiinflammatory activity in Wistar rat pain model assessed as inhibition of DABK-induced paw oedema at 0.3 mg/kg, po administered 120 mins before DABK challenge measured by plethysometric analysis; type: functional; how it was run: as §2
Rattus norvegicus [12] = experiment: Antiinflammatory activity in Wistar rat pain model assessed as inhibition of DABK-induced paw oedema at 0.03 mg/kg, po administered 120 mins before DABK challenge measured by plethysometric analysis; type: functional; how it was run: as §2
Rattus norvegicus [13] = experiment: Antiinflammatory activity in Wistar rat pain model assessed as inhibition of DABK-induced paw oedema at 0.1 mg/kg, po administered 120 mins before DABK challenge measured by plethysometric analysis; type: functional; how it was run: as §2
Rattus norvegicus [14] = experiment: Antihyperalgesic activity in po dosed Sprague-Dawley rat assessed as decrease in CFA-induced joint pain administered 3 days post CFA challenge; type: functional, organism-based; how it was run: as §1
Rattus norvegicus [15] = experiment: Antiinflammatory activity in Wistar rat pain model assessed as inhibition of DABK-induced paw oedema at 0.3 mg/kg, po administered 60 mins before DABK challenge; type: functional; how it was run: as §2
Rattus norvegicus [16] = experiment: Antiinflammatory activity in Wistar rat pain model assessed as inhibition of DABK-induced paw oedema at 3 mg/kg, po administered 60 mins before DABK challenge; type: functional; conditions: read-out: INH; how it was run: as §2
Rattus norvegicus [17] = experiment: Antiinflammatory activity in Wistar rat pain model assessed as inhibition of DABK-induced paw oedema at 1 mg/kg, po administered 60 mins before DABK challenge; type: functional; how it was run: as §2

Row | Compound | Ki (B1 bradykinin receptor [1]) | CLint (Liver microsomes [2]) | IC50 (B1 bradykinin receptor [3]) | CLint (Liver microsomes [4]) | further results
1 | O=C(CC1C(=O)Nc2ccccc2N1S(=O)(=O)c1ccc(Cl)c(Cl)c1)Nc1ccccc1 (centres undefined) | 1400 nM | – | – | – | –
2 | Cc1ccc(S(=O)(=O)N2c3ccccc3-c3ccccc3C2CC(=O)NCCc2ccc(C3=NCCN3)cc2)cc1 (centres undefined) | 4.7 nM | 12.9 mL/min/g | 52 nM | 1.5 mL/min/g | –
3 | O=C(CC1Cc2ccccc2CN1S(=O)(=O)c1ccc(Cl)c(Cl)c1)NCCc1ccc(C2=NCCN2)cc1 (centres undefined) | 481 nM | – | – | – | –
4 | O=C(CC1c2cc(F)ccc2-c2ccccc2N1S(=O)(=O)c1ccc(Cl)c(Cl)c1)NCCc1ccc(C2=NCCN2)cc1 (centres undefined) | 1.2 nM | 5.5 mL/min/g | 45 nM | 1.6 mL/min/g | –
5 | Cc1cc(C)c(S(=O)(=O)N2c3ccccc3-c3ccccc3C2CC(=O)NCCc2ccc(C3=NCCN3)cc2)cc1C (centres undefined) | 2.9 nM | 16.4 mL/min/g | 21 nM | 2.7 mL/min/g | –
6 | O=C(CC1c2ccccc2CCN1S(=O)(=O)c1ccc(Cl)c(Cl)c1)N[C@H]1CC[C@H](CCC2=NCCN2)CC1 (some centres undefined) | 1 nM | 12.5 mL/min/g | – | 1.1 mL/min/g | –
7 | O=C(CC1c2ccccc2CCN1S(=O)(=O)c1ccc(Cl)c(Cl)c1)Nc1ccc(N2CCC(N3CCCCC3)CC2)cc1 (centres undefined) | 138 nM | – | – | – | –
8 | O=C(CC1c2ccccc2-c2ccccc2N1S(=O)(=O)c1ccc(Cl)c(Cl)c1)NCCc1ccc(C2=NCCN2)cc1 (centres undefined) | 3.1 nM | 9.8 mL/min/g | 28 nM | 2.5 mL/min/g | –
9 | O=C(CC1CCc2ccccc2N1S(=O)(=O)c1ccc(Cl)c(Cl)c1)N[C@H]1CC[C@H](CCC2=NCCN2)CC1 (some centres undefined) | 4.3 nM | 9 mL/min/g | – | 0.6 mL/min/g | –
10 | COc1ccc2cc(S(=O)(=O)N[C@H](CC(=O)N[C@H](Cc3ccc(CN4[C@H](C)CCC[C@@H]4C)cc3)C(=O)N(C)C(C)C)c3ccc4c(c3)OCO4)ccc2c1 | – | – | – | – | Activity (Rattus norvegicus [5]): Active; inhibition in vivo at 1 mg/kg (Rattus norvegicus [6]): 6%; inhibition in vivo at 10 mg/kg (Rattus norvegicus [7]): 30%; inhibition in vivo at 3 mg/kg (Rattus norvegicus [8]): 16%
11 | COc1cccc2c1-c1ccccc1N(S(=O)(=O)c1ccc(Cl)c(Cl)c1)C2CC(=O)N[C@H]1CC[C@H](CCN2CCCC2)CC1 (some centres undefined) | 8.9 nM | 1.1 mL/min/g | 43 nM | 1.8 mL/min/g | Activity [9]: 5.8%; inhibition (Rattus norvegicus [10]): Dose-dependent effect; inhibition in vivo at 0.3 mg/kg (Rattus norvegicus [11]): 54%; inhibition in vivo at 0.03 mg/kg (Rattus norvegicus [12]): 19%; inhibition in vivo at 0.1 mg/kg (Rattus norvegicus [13]): 27%; Activity (Rattus norvegicus [14]): Dose-dependent effect
12 | O=C(CC1c2ccccc2CCN1S(=O)(=O)c1ccc(Cl)c(Cl)c1)N1CCC(Cc2ccc(C3=NCCN3)cc2)CC1 (centres undefined) | 3.8 nM | 13.1 mL/min/g | – | 2.4 mL/min/g | –
13 | COc1ccc(S(=O)(=O)N2c3ccccc3-c3ccccc3C2CC(=O)NCCc2ccc(C3=NCCN3)cc2)cc1 (centres undefined) | 15.5 nM | 14.5 mL/min/g | 81 nM | 4.8 mL/min/g | –
14 | O=C(CC1CCc2ccccc2N1S(=O)(=O)c1ccc(Cl)c(Cl)c1)NCCc1ccc(C2=NCCN2)cc1 (centres undefined) | 6.3 nM | 7.1 mL/min/g | – | 2.6 mL/min/g | –
15 | O=C(CC1CCc2ccccc2N1S(=O)(=O)c1ccc(Cl)c(Cl)c1)Nc1ccc(N2CCC(N3CCCCC3)CC2)cc1 (centres undefined) | 628 nM | – | – | – | –
16 | COc1cccc2c1-c1ccccc1N(S(=O)(=O)c1ccc(Cl)c(Cl)c1)C2CC(=O)NCCc1ccc(C2=NCCN2)cc1 (centres undefined) | 1.7 nM | 1 mL/min/g | 21 nM | 2.6 mL/min/g | –
17 | O=C(CC1COc2ccccc2N1S(=O)(=O)c1ccc(Cl)c(Cl)c1)NCCc1ccc(C2=NCCN2)cc1 (centres undefined) | 480 nM | – | – | – | –
18 | O=C(CC1CCc2ccccc2N1S(=O)(=O)c1ccc(Cl)c(Cl)c1)NCCN1CCN(c2ccncc2)CC1 (centres undefined) | 166 nM | 16.8 mL/min/g | – | 7.4 mL/min/g | –
19 | O=C(CC1c2cc(F)cc(F)c2-c2ccccc2N1S(=O)(=O)c1ccc(Cl)c(Cl)c1)NCCc1ccc(C2=NCCN2)cc1 (centres undefined) | 9.1 nM | 8 mL/min/g | 42 nM | 3.9 mL/min/g | –
20 | O=C(CC1c2ccccc2CCN1S(=O)(=O)c1ccc(Cl)c(Cl)c1)NCCc1ccc(C2=NCCN2)cc1 (centres undefined) | 2.2 nM | 4.2 mL/min/g | – | 1.9 mL/min/g | –
21 | O=C(O)Cc1ccccc1Nc1c(Cl)cccc1Cl [DICLOFENAC] | – | – | – | – | inhibition in vivo at 0.3 mg/kg (Rattus norvegicus [15]): 23%; inhibition in vivo at 3 mg/kg (Rattus norvegicus [16]): 35%; Activity (Rattus norvegicus [5]): Active; inhibition in vivo at 1 mg/kg (Rattus norvegicus [17]): 24%
